Laboratory results published in ChEMBL document CHEMBL4480463, “Quassinoids from Picrasma quassioides and Their Neuroprotective Effects” (2019).
Calls of active or inactive are those of the source. No cut-off for these calls is given here.

What was measured:
SH-SY5Y [1] = test: Neuroprotective activity against H2O2-induced cytotoxicity in human SH-SY5Y cells at 25 to 100 uM preincubated for 1 hr followed by H2O2-stimulation and measured after 4 hrs by MTT assay; type: functional, cell-based
Procedure, shortened: (§1)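 SH-SY5Y cells preincubated with compound (25, 50 or 100 μM) for 1 h, then exposed to 300 μM H2O2 for 4 h. Viability read by MTT assay. Trolox served as positive control.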

SH-SY5Y [2] = test: Inhibition of H2O2-induced apoptosis in human SH-SY5Y cells assessed as early apoptotic cells at 25 uM preincubated for 1 hr followed by H2O2-stimulation and measured after 4 hrs by Annexin V-FITC/propidium iodide staining-based flow cytometric analysis (reference value: 2.25%); type: functional; parameters: scale not given: the % may be the effect or the level left
SH-SY5Y [3] = test: Inhibition of H2O2-induced apoptosis in human SH-SY5Y cells assessed as necrotic cells at 25 uM preincubated for 1 hr followed by H2O2-stimulation and measured after 4 hrs by Annexin V-FITC/propidium iodide staining-based flow cytometric analysis (reference value: 22.2%); type: functional; parameters: scale not given: the % may be the effect or the level left
SH-SY5Y [4] = test: Neuroprotective activity against H2O2-induced cytotoxicity in human SH-SY5Y cells at 25 uM preincubated for 1 hr followed by H2O2-stimulation and measured after 4 hrs by MTT assay; type: functional, cell-based; procedure, shortened: as §1
SH-SY5Y [5] = test: Inhibition of H2O2-induced apoptosis in human SH-SY5Y cells assessed as viable cells at 25 uM preincubated for 1 hr followed by H2O2-stimulation and measured after 4 hrs by Annexin V-FITC/propidium iodide staining-based flow cytometric analysis (reference value: 50.7%); type: functional; conditions: read-out: Activity
SH-SY5Y [6] = test: Inhibition of H2O2-induced apoptosis in human SH-SY5Y cells assessed as late apoptotic cells at 25 uM preincubated for 1 hr followed by H2O2-stimulation and measured after 4 hrs by Annexin V-FITC/propidium iodide staining-based flow cytometric analysis (reference value: 24.9%); type: functional; parameters: scale not given: the % may be the effect or the level left
SH-SY5Y [7] = test: Inhibition of H2O2-induced apoptosis in human SH-SY5Y cells assessed as decrease in caspase-3 activity at 25 uM; type: functional, cell-based
Procedure, shortened: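 SH-SY5Y cells exposed to H2O2 with or without test compound; caspase-3 activity in the cells quantified with a commercial caspase-3 activity assay kit; data given as means ± SDs.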

SMILES: COC1=C[C@@H](C)[C@@H]2C[C@H]3O[C@@H](O[C@@H]4O[C@H](CO)[C@@H](O)[C@H](O)[C@H]4O)C[C@H]4[C@@H](C)[C@H](OC)[C@@H](O)[C@H]([C@@]2(C)C1=O)[C@@]34C
- Activity (SH-SY5Y [1]): Active

SMILES: COC1=C(C)[C@@H]2CC(=O)O[C@@H]3C[C@H]4[C@H](C)C[C@H](O)C(=O)[C@]4(C)[C@@H](C1=O)[C@@]32C
- Activity (SH-SY5Y [1]): Active

SMILES: COC1=C[C@@H](C)[C@@H]2C[C@H]3OC(=O)C[C@H]4[C@](C)(O)[C@@H](O)C(=O)[C@H]([C@@]2(C)C1=O)[C@@]34C
- Activity (SH-SY5Y [1]): inactive

SMILES: COC1=C[C@@H](C)[C@@H]2C[C@H]3OC(=O)C[C@@]4(O)[C@@H](C)[C@H](OC)[C@@H](O)[C@H]([C@@]2(C)C1=O)[C@@]34C
- Activity (SH-SY5Y [1]): Active

SMILES: COC1=C[C@@H](C)[C@@H]2C[C@H]3OC(=O)C[C@H]4C(CO)=C(OC)C(=O)[C@H]([C@@]2(C)C1=O)[C@@]34C
- Activity (SH-SY5Y [2]): 2.96%
- Activity (SH-SY5Y [3]): 7.31%
- Activity (SH-SY5Y [4]): Active
- viability at 25 µM (SH-SY5Y [5]): 76.8%
- Activity (SH-SY5Y [6]): 13%

SMILES: COC1=C[C@@H](C)[C@@H]2C[C@H]3O[C@@H](O[C@@H]4O[C@H](CO)[C@@H](O)[C@H](O)[C@H]4O)C[C@@H]4[C@@]3(C)[C@H]([C@H](O)C(=O)[C@@]4(C)O)[C@@]2(C)C1=O
- Activity (SH-SY5Y [1]): inactive

SMILES: COC1=C[C@@H](C)[C@@H]2C[C@H]3OC(=O)C[C@H]4[C@@H](C)[C@H](O)C(=O)[C@H]([C@@]2(C)C1=O)[C@@]34C
- Activity (SH-SY5Y [1]): inactive

SMILES: COC1=C[C@@H](C)[C@@H]2C[C@H]3OC(=O)C[C@H]4C(C)=C(OC)C(=O)[C@H]([C@@]2(C)C1=O)[C@@]34C [QUASSIN]
- Activity (SH-SY5Y [2]): 2.45%
- Activity (SH-SY5Y [3]): 10.7%
- Activity (SH-SY5Y [4]): Active
- viability at 25 µM (SH-SY5Y [5]): 73.1%
- Activity (SH-SY5Y [6]): 13.7%

SMILES: COC1=C[C@@H](C)[C@@H]2C[C@H]3O[C@@H](O[C@@H]4O[C@H](CO)[C@@H](O)[C@H](O)[C@H]4O)C[C@H]4[C@](C)(O)[C@H](OC)[C@@H](O)[C@H]([C@@]2(C)C1=O)[C@@]34C
- Activity (SH-SY5Y [1]): Active

SMILES: COC1=C[C@@H](C)[C@@H]2C[C@H]3OC(=O)C[C@H]4[C@](C)(O)[C@@H]5OCO[C@H]5[C@H]([C@@]2(C)C1=O)[C@@]34C
- Activity (SH-SY5Y [1]): Active

SMILES: COC1=C[C@@H](C)[C@@H]2C[C@H]3OC(=O)C[C@H]4[C@](C)(O)[C@H](OC)[C@@H](O)[C@H]([C@@]2(C)C1=O)[C@@]34C
- Activity (SH-SY5Y [1]): Active

SMILES: COC1=C[C@@H](C)[C@@H]2C[C@H]3OC(=O)C[C@H]4[C@@H](C)[C@@H]5OCO[C@H]5[C@H]([C@@]2(C)C1=O)[C@@]34C
- Activity (SH-SY5Y [1]): Active

SMILES: COC1=C[C@@H](C)[C@@H]2C[C@H]3OC(=O)C[C@@]4(O)C(C)=C(OC)C(=O)[C@H]([C@@]2(C)C1=O)[C@@]34C
- Activity (SH-SY5Y [2]): 3.18%
- Activity (SH-SY5Y [3]): 11.3%
- Activity (SH-SY5Y [4]): Active
- viability at 25 µM (SH-SY5Y [5]): 72.1%
- Activity (SH-SY5Y [6]): 13.4%

SMILES: COC1=C[C@@H](C)[C@@H]2C[C@H]3OC(=O)C[C@H]4[C@@H](C)[C@@H](O)C(=O)[C@H]([C@@]2(C)C1=O)[C@@]34C
- Activity (SH-SY5Y [1]): inactive

SMILES: COC1=C[C@@H](C)[C@@H]2C[C@H]3OC(=O)C[C@H]4[C@@H](C)[C@H](OC)[C@@H](OC(=O)c5cc(OC)c6c(c5)OCO6)[C@H]([C@@]2(C)C1=O)[C@@]34C
- Activity (SH-SY5Y [2]): 2.2%
- Activity (SH-SY5Y [3]): 7.89%
- Activity (SH-SY5Y [4]): Active
- viability at 25 µM (SH-SY5Y [5]): 79.8%
- Activity (SH-SY5Y [7]): Active
- Activity (SH-SY5Y [6]): 10.1%

SMILES: COC1=C[C@@H](C)[C@@H]2C[C@H]3OC(=O)C=C4[C@@H](C)[C@@H]5OCO[C@H]5[C@@H]([C@]43C)[C@@]2(C)C1=O
- Activity (SH-SY5Y [1]): inactive

SMILES: COC1=C[C@@H](C)[C@@H]2C[C@H]3OC(=O)C=C4C(C)=C(OC)C(=O)[C@@H]([C@]43C)[C@@]2(C)C1=O
- Activity (SH-SY5Y [1]): Active

SMILES: COC1=C[C@@H](C)[C@@H]2C[C@H]3O[C@@H](O[C@@H]4O[C@H](CO)[C@@H](O)[C@H](O)[C@H]4O)C[C@H]4C(C)=C(OC)C(=O)[C@H]([C@@]2(C)C1=O)[C@@]34C [PICRASINOSIDE B]
- Activity (SH-SY5Y [2]): 1.86%
- Activity (SH-SY5Y [3]): 7.43%
- Activity (SH-SY5Y [4]): Active
- viability at 25 µM (SH-SY5Y [5]): 82.2%
- Activity (SH-SY5Y [7]): Active
- Activity (SH-SY5Y [6]): 8.55%

SMILES: COC1=C[C@@H](C)[C@@H]2C[C@H]3O[C@@H](O[C@@H]4O[C@H](CO)[C@@H](O)[C@H](O)[C@H]4O)C[C@@H]4[C@@]3(C)[C@H]([C@H](O)C(=O)[C@@]4(C)OC(C)=O)[C@@]2(C)C1=O
- Activity (SH-SY5Y [1]): inactive
